# Data: ChEMBL document CHEMBL4689842, “EUbOPEN Chemogenomics Library wave 1” (2021)
# Test system: U2OS
# Assay: Multiplex assay against U2OS
# Assay type: toxicity, cell-based
# Conditions: human
# In short: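 On a CQ1 microscope at 37°C and 5% CO2, live cells were imaged after compound addition. They had been stained at seeding with Hoechst33342, BioTracker Green Microtubule Cytoskeleton Dye, MitoTracker Red and Annexin V Alexa Fluor 680. CellPathfinder machine-learning gating assigned cells to Hoechst high-intensity objects or normal cells, normal cells to healthy, pyknosed or fragmented nuclei, and pyknosed cells to mitotic or apoptotic. Tubulin, mitochondrial-mass and membrane-permeability phenotypes are per cents of healthy-nucleus cells.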
# [1] = 12 h, 1 µM, compound concentration 1 uM, replicate 1
# [2] = 12 h, 1 µM, compound concentration 1 uM, replicate 2
# [3] = 12 h, 10 µM, compound concentration 10 uM, replicate 1
# [4] = 12 h, 10 µM, compound concentration 10 uM, replicate 2
# [5] = 24 h, 1 µM, compound concentration 1 uM, replicate 1
# [6] = 24 h, 1 µM, compound concentration 1 uM, replicate 2
# [7] = 24 h, 10 µM, compound concentration 10 uM, replicate 1
# [8] = 24 h, 10 µM, compound concentration 10 uM, replicate 2
# [9] = 48 h, 1 µM, compound concentration 1 uM, replicate 1
# [10] = 48 h, 1 µM, compound concentration 1 uM, replicate 2
# [11] = 48 h, 10 µM, compound concentration 10 uM, replicate 1
# [12] = 48 h, 10 µM, compound concentration 10 uM, replicate 2
compound,measurement,setting,value
Cc1[nH]c(/C=C2\C(=O)Nc3ccc(S(=O)(=O)N(C)c4cccc(Cl)c4)cc32)c(C)c1C(=O)N1CCN(C)CC1,Population Apoptotic (%),[1],66%
same,Population Fragmented Nuclei (%),[1],13%
same,Population Mitochondria Different-Phenotype (%),[1],58%
same,Population Mitotic Cells (%),[1],33%
same,Population Pyknosed Nuclei (%),[1],9%
same,Population Tubulin-Different-Phenotype (%),[1],80%
same,Total Cell Count,[1],305
same,Population Apoptotic (%),[2],100%
same,Population Fragmented Nuclei (%),[2],16%
same,Population Healthy Nuclei (%),[2],77%
same,Population Hoechst High Intensity Objects (%),[2],12%
same,Population Membrane Permeable-Phenotype (%),[2],12%
same,Population Mitochondria Different-Phenotype (%),[2],42%
same,Population Mitotic Cells (%),[2],0%
same,Population Normal (%),[2],87%
same,Population Pyknosed Nuclei (%),[2],6%
same,Population Tubulin-Different-Phenotype (%),[2],68%
same,Total Cell Count,[2],90
same,Population Apoptotic (%),[3],60%
same,Population Fragmented Nuclei (%),[3],12%
same,Population Healthy Nuclei (%),[3],76%
same,Population Hoechst High Intensity Objects (%),[3],8%
same,Population Membrane Permeable-Phenotype (%),[3],24%
same,Population Mitochondria Different-Phenotype (%),[3],68%
same,Population Mitotic Cells (%),[3],40%
same,Population Normal (%),[3],91%
same,Population Pyknosed Nuclei (%),[3],11%
same,Total Cell Count,[3],147
same,Population Apoptotic (%),[4],25%
same,Population Fragmented Nuclei (%),[4],10%
same,Population Healthy Nuclei (%),[4],74%
same,Population Hoechst High Intensity Objects (%),[4],12%
same,Population Membrane Permeable-Phenotype (%),[4],40%
same,Population Mitochondria Different-Phenotype (%),[4],97%
same,Population Mitotic Cells (%),[4],75%
same,Population Normal (%),[4],87%
same,Population Pyknosed Nuclei (%),[4],16%
same,Population Tubulin-Different-Phenotype (%),[4],100%
same,Total Cell Count,[4],70
same,Population Apoptotic (%),[5],73%
same,Population Fragmented Nuclei (%),[5],11%
same,Population Healthy Nuclei (%),[5],77%
same,Population Hoechst High Intensity Objects (%),[5],9%
same,Population Membrane Permeable-Phenotype (%),[5],7%
same,Population Mitochondria Different-Phenotype (%),[5],51%
same,Population Mitotic Cells (%),[5],26%
same,Population Normal (%),[5],90%
same,Population Pyknosed Nuclei (%),[5],11%
same,Population Tubulin-Different-Phenotype (%),[5],61%
same,Total Cell Count,[5],272
same,Population Apoptotic (%),[6],100%
same,Population Fragmented Nuclei (%),[6],18%
same,Population Healthy Nuclei (%),[6],72%
same,Population Hoechst High Intensity Objects (%),[6],8%
same,Population Membrane Permeable-Phenotype (%),[6],10%
same,Population Mitochondria Different-Phenotype (%),[6],40%
same,Population Mitotic Cells (%),[6],0%
same,Population Normal (%),[6],91%
same,Population Pyknosed Nuclei (%),[6],9%
same,Population Tubulin-Different-Phenotype (%),[6],55%
same,Total Cell Count,[6],65
same,Population Apoptotic (%),[7],82%
same,Population Fragmented Nuclei (%),[7],13%
same,Population Healthy Nuclei (%),[7],68%
same,Population Hoechst High Intensity Objects (%),[7],8%
same,Population Membrane Permeable-Phenotype (%),[7],46%
same,Population Mitochondria Different-Phenotype (%),[7],88%
same,Population Mitotic Cells (%),[7],17%
same,Population Normal (%),[7],91%
same,Population Pyknosed Nuclei (%),[7],17%
same,Population Tubulin-Different-Phenotype (%),[7],100%
same,Total Cell Count,[7],140
same,Population Apoptotic (%),[8],100%
same,Population Fragmented Nuclei (%),[8],17%
same,Population Healthy Nuclei (%),[8],73%
same,Population Membrane Permeable-Phenotype (%),[8],84%
same,Population Mitochondria Different-Phenotype (%),[8],100%
same,Population Mitotic Cells (%),[8],0%
same,Population Pyknosed Nuclei (%),[8],9%
same,Total Cell Count,[8],71
same,Population Apoptotic (%),[9],80%
same,Population Fragmented Nuclei (%),[9],18%
same,Population Healthy Nuclei (%),[9],70%
same,Population Hoechst High Intensity Objects (%),[9],4%
same,Population Membrane Permeable-Phenotype (%),[9],10%
same,Population Mitochondria Different-Phenotype (%),[9],32%
same,Population Mitotic Cells (%),[9],19%
same,Population Normal (%),[9],95%
same,Population Pyknosed Nuclei (%),[9],11%
same,Population Tubulin-Different-Phenotype (%),[9],30%
same,Total Cell Count,[9],261
same,Population Apoptotic (%),[10],25%
same,Population Fragmented Nuclei (%),[10],16%
same,Population Healthy Nuclei (%),[10],77%
same,Population Hoechst High Intensity Objects (%),[10],14%
same,Population Membrane Permeable-Phenotype (%),[10],21%
same,Population Mitochondria Different-Phenotype (%),[10],30%
same,Population Mitotic Cells (%),[10],75%
same,Population Normal (%),[10],85%
same,Population Pyknosed Nuclei (%),[10],5%
same,Population Tubulin-Different-Phenotype (%),[10],37%
same,Total Cell Count,[10],62
same,Population Fragmented Nuclei (%),[11],24%
same,Population Healthy Nuclei (%),[11],50%
same,Population Hoechst High Intensity Objects (%),[11],7%
same,Population Membrane Permeable-Phenotype (%),[11],76%
same,Population Mitochondria Different-Phenotype (%),[11],91%
same,Population Normal (%),[11],92%
same,Population Pyknosed Nuclei (%),[11],24%
same,Total Cell Count,[11],186
same,Population Apoptotic (%),[12],100%
same,Population Fragmented Nuclei (%),[12],14%
same,Population Healthy Nuclei (%),[12],72%
same,Population Hoechst High Intensity Objects (%),[12],15%
same,Population Membrane Permeable-Phenotype (%),[12],88%
same,Population Mitochondria Different-Phenotype (%),[12],100%
same,Population Mitotic Cells (%),[12],0%
same,Population Normal (%),[12],84%
same,Population Pyknosed Nuclei (%),[12],12%
same,Population Tubulin-Different-Phenotype (%),[12],100%
same,Total Cell Count,[12],84
